Experimental findings from ChEMBL document CHEMBL1143266, “Synthesis of spiro[chroman-2,4'-piperidin]-4-one derivatives as acetyl-CoA carboxylase inhibitors” (Bioorg Med Chem Lett, 2009) are described below.

For data set [1], the species on record is Rattus norvegicus. In words: (§1) Inhibition of acetyl-CoA carboxylase in rat skeletal muscle by HPLC at 1 uM/L. Conditions: Muscle tissue. Format: tissue-based. The gist of the method:
(§2)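 Biotinylated enzyme bound on a streptavidin column, eluted with 5 mM biotin, and protein quantified by Bradford. Buffer was 50 mM HEPES pH 7.5, 20 mM MgCl₂, 10 mM tripotassium citrate, 0.075% BSA, 2 mM ATP, 1 mM acetyl-CoA and 17.6 mM NaHCO₃, stopped with 10% perchloric acid. HPLC read-out measured acetyl-CoA loss and/or malonyl-CoA formation.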

A short description of data set [2]: Inhibition of acetyl-CoA carboxylase in rat skeletal muscle by HPLC. It is filed as tissue-based, Muscle tissue.
The species entered for data set [3] is Rattus norvegicus. In words: Inhibition of acetyl-CoA carboxylase in rat skeletal muscle by HPLC at 10 uM. It is filed as tissue-based. The settings on record: Muscle tissue. The gist of the method:
as §2

Data set [4] in a line: as §1. Format: tissue-based, Muscle tissue. A digest of the protocol:
as §2

Data set [5] is filed under the species Rattus norvegicus. Briefly: Inhibition of acetyl-CoA carboxylase in rat skeletal muscle by HPLC at 5 uM. Format: tissue-based. Conditions: Muscle tissue. A digest of the protocol:
as §2

The subject of a further data set is Mus musculus. Briefly: Reduction in respiratory quotient in ip dosed C57BL/6J mouse administered once a day for 8 days measured after 24 hrs of day 7 acclimatization in presence of high carbohydrate. Format: functional, organism-based. A digest of the protocol:
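C57BL/6J mice aged 7–8 weeks on normal chow (carbohydrate 64%, fat 7%, protein 20%), n = 8 per group, got vehicle or 30 or 60 mg/kg ip once daily for 8 days. After 24 h cage acclimatization from day 7, O₂ consumption and CO₂ production were recorded immediately post-dose. The first 30 min were excluded, and RQ was averaged over the initial 8 h and compared by Student's t test.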

Data set [6] can be described thus: Membrane permeability at pH 6.8 by PAMPA. Conditions: read-out: permeability. Format: ADME. For orientation: In PAMPA a lipid-coated filter parts donor from acceptor wells.

The term inhibition denotes the drop in the measured response relative to a control, in per cent. A lower inhibition goes with a response near the control. `COc1cc(C(=O)N2CCC3(CC2)CC(=O)c2cc(Nc4ccnn4C)ccc2O3)nc2c(OC)cccc12`: the inhibition in the data set listed under Rattus norvegicus [1] came out at 100%.

By IC50 is commonly meant the concentration that gives 50% inhibition. In data set [2], `O=C1CC2(CCN(C(=O)c3cc(-c4ccccc4)nc(-c4ccccc4)c3)CC2)Oc2ccccc21` returned an IC50 of 1.2 µM. This molecule returned an inhibition in the data set filed under Rattus norvegicus [3] above 90%. In turn, `O=C1CC2(CCN(C(=O)N3c4ccccc4Oc4ccccc43)CC2)Oc2ccc(N3CCOCC3)cc21` displayed an IC50 in data set [4] of 0.099 µM. `O=C1CC2(CCN(C(=O)c3cc(-c4ccccc4)nc(-c4ccccc4)c3)CC2)Oc2cc(N3CCOCC3)ccc21`: the IC50 in data set [2] worked out at 0.026 µM. In the data set listed under Rattus norvegicus [3], this molecule gave an inhibition above 90%. In the same order, the values of `Cc1cc2c(cc1N1CCOCC1)C(=O)CC1(CCN(C(=O)c3cc(-c4ccccc4)nc(-c4ccccc4)c3)CC1)O2` are 0.002 µM and above 90%.

`CC1(C)C(=O)c2ccccc2OC12CCN(C(=O)c1cc(-c3ccccc3)nc(-c3ccccc3)c1)CC2` returned an inhibition in the data set listed under Rattus norvegicus [3] of 44%. In data set [2], `O=C1CC2(CCN(C(=O)c3cc(-c4ccccc4)nc(-c4ccccc4)c3)CC2)Oc2ccc(N3CCOCC3)cc21` had a half-inhibitory concentration (IC50) of 0.006 µM. Further, the inhibition in the data set filed under Rattus norvegicus [3] is above 90%. In the same order, the values of `CC1COCC(C)N1c1ccc2c(c1)OC1(CCN(C(=O)c3cc(-c4ccccc4)nc(-c4ccccc4)c3)CC1)CC2=O` (centres undefined) are 0.059 µM and above 90%.

Regarding `O=C1CC2(CCN(C(=O)N3c4ccccc4Sc4ccccc43)CC2)Oc2ccc(N3CCOCC3)cc21`, the inhibition in the data set filed under Rattus norvegicus [3] is 64%. `O=C1CC2(CCN(C(=O)N3c4ccccc4Sc4ccccc43)CC2)Oc2ccccc21`: the inhibition in the data set filed under Rattus norvegicus [3] came to 16%. In the data set filed under Rattus norvegicus [5], `O=C1CC2(CCN(C(=O)N3c4ccccc4Oc4ccccc43)CC2)Oc2ccccc21` showed an inhibition of 51%. `CC(=O)N[C@H](C)C#Cc1ccc2c(c1)C(=O)CC1(CCN(C(=O)c3cc(-c4ccccc4)nc(-c4ccccc4)c3)CC1)O2`: the IC50 in data set [2] worked out at 0.061 µM. For the same molecule, the inhibition in the data set listed under Rattus norvegicus [3] was above 90%. With `O=C(c1c2ccccc2cc2ccccc12)N1CCC(N2CCC[C@@H](C(=O)N3CCOCC3)C2)CC1`, in the data set listed under Rattus norvegicus [3], the inhibition was above 90%. Regarding `O=C1CC2(CCN(C(=O)N3c4ccccc4Oc4ccccc43)CC2)Oc2ccc(N3CCCC3=O)cc21`, 0.236 µM corresponded to half-maximal inhibition in data set [4] (IC50). `CCCC(=O)Nc1ccc2c(c1)C(=O)CC1(CCN(C(=O)N3c4ccccc4CCc4ccccc43)CC1)O2`: the inhibition in the data set filed under Rattus norvegicus [3] was 4%. With `CCCC(=O)Nc1ccc2c(c1)C(=O)CC1(CCN(C(=O)N3c4ccccc4Sc4ccccc43)CC1)O2`, the inhibition in the data set filed under Rattus norvegicus [3] is 48%. Turning to `O=C1CC2(CCN(C(=O)c3cc(-c4ccccc4)nc(-c4ccccc4)c3)CC2)Oc2cc(N3CCCC3)ccc21`, the IC50 in data set [2] is 0.061 µM. In the data set listed under Rattus norvegicus [3], the inhibition was above 90%.

In data set [2], `CN1CCN(c2ccc3c(c2)OC2(CCN(C(=O)c4cc(-c5ccccc5)nc(-c5ccccc5)c4)CC2)CC3=O)CC1` showed a half-maximal inhibitory concentration (IC50) of 0.027 µM. Also, the inhibition in the data set listed under Rattus norvegicus [3] was above 90%. `O=C1CC2(CCN(C(=O)N3c4ccccc4Oc4ccccc43)CC2)Oc2cc(N3CCOCC3)ccc21` yielded an IC50 in data set [4] of 0.208 µM. Regarding `O=C1CC2(CCN(C(=O)c3cc(-c4ccccc4)nc(-c4ccccc4)c3)CC2)Oc2ccc(N3CCCC3=O)cc21`, the Activity result with Mus musculus was “Dose-dependent effect”. Besides, it took 0.014 µM to reach half-maximal inhibition in data set [2] (IC50). Also, the inhibition in the data set filed under Rattus norvegicus [3] was above 90%. Further, in data set [6], the Papp stood at 268 nm/s. In turn, `COc1cc(C(=O)N2CCC3(CC2)CC(=O)c2cc(-c4nc[nH]n4)ccc2O3)nc2c(OC)cccc12` came in with an inhibition in the data set filed under Rattus norvegicus [1] of 100%. As to `CCCC(=O)Nc1ccc2c(c1)C(=O)CC1(CCN(C(=O)c3cc(-c4ccccc4)nc(-c4ccccc4)c3)CC1)O2`, 0.006 µM corresponded to half-maximal inhibition in data set [2] (IC50). Further, in the data set listed under Rattus norvegicus [3], the inhibition is above 90%.

In turn, `CCCC(=O)Nc1ccc2c(c1)C(=O)CC1(CCN(C(=O)N3c4ccccc4Oc4ccccc43)CC1)O2` came in with an IC50 in data set [4] of 0.101 µM.

`CCCC(=O)N(C)c1ccc2c(c1)C(=O)C(C)(C)C1(CCN(C(=O)c3cc(-c4ccccc4)nc(-c4ccccc4)c3)CC1)O2` came in with an inhibition in the data set filed under Rattus norvegicus [3] of 83%. The molecule `O=C1CC2(CCN(C(=O)N3c4ccccc4CCc4ccccc43)CC2)Oc2ccc(N3CCOCC3)cc21` came in with an inhibition in the data set filed under Rattus norvegicus [3] of 7%. `O=C1CC2(CCN(C(=O)c3cc(-c4ccccc4)nc(-c4ccccc4)c3)CC2)Oc2cc(N3CCCCC3)ccc21`: the IC50 in data set [2] amounted to 0.036 µM. This molecule also yielded an inhibition in the data set listed under Rattus norvegicus [3] above 90%.
